According to ChEMBL document CHEMBL4819003, “Optimization of novel oxidative DIMs as Nur77 modulators of the Nur77-Bcl-2 apoptotic pathway” (Eur J Med Chem, 2021):
The source made the active and inactive calls. The calls are words filed in the database; no cut-off is given here.

What was measured:
[1] = molecular target: T1, Nuclear receptor subfamily 4immunitygroup A member 1 (Homo sapiens, UniProt P22736); experiment: Modulation of Myc-Nur77 (unknown origin) transfected in human HEK293T cells assessed as induction of Myc-Nur77 mitochondrial targeting by measuring increase in Myc-Nur77 accumulation in mitochondria at 0.5 uM measured after 2 hrs by western blot analysis; conditions: filed as modulator
Summary of the method: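 HEK293T cells transfected with Myc-Nur77 were exposed to 0.5 μM compound for 2 h. Cells were homogenised in sucrose Buffer D; 500 g then 5000 g spins gave a mitochondrial pellet. Whole-cell and mitochondrial fractions were western blotted for Myc-Nur77, with PARP and Tom20 as fraction-purity markers.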

MDA-MB-231 = experiment: Induction of apoptosis in human MDA-MB-231 cells assessed as PARP cleavage at 0.5 uM measured after 6 hrs by western blot assay; format: functional, cell-based
Summary of the method: (§1)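 Cells exposed to 0.5 µM for 6 h. Lysates resolved by SDS-PAGE and blotted to PVDF, blocked in 5% milk/TBST, probed with primary antibodies at 1:1000, ECL detection. Apoptosis scored as the densitometric ratio of cleaved PARP band to intact PARP band; mean ± SD, n = 3.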

HCT-116 = experiment: Induction of apoptosis in human HCT-116 cells assessed as PARP cleavage at 0.5 uM measured after 6 hrs by western blot assay; format: functional, cell-based; summary of the method: as §1
BT-549 = experiment: Induction of apoptosis in human BT-549 cells assessed as PARP cleavage at 0.5 uM measured after 6 hrs by western blot assay; format: functional, cell-based; summary of the method: as §1
SW-620 = experiment: Induction of apoptosis in human SW-620 cells assessed as PARP cleavage at 0.5 uM measured after 6 hrs by western blot assay; format: functional, cell-based; summary of the method: as §1
MEF [2] = experiment: Induction of apoptosis in wild type mouse MEF cells assessed as PARP cleavage at 0.5 uM measured after 6 hrs by western blot assay; format: functional, cell-based
Summary of the method: (§2)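 Wild-type, Nur77−/− or Bcl-2−/− mouse embryonic fibroblasts grown in DMEM with 10% FBS and treated with 0.5 µM for 6 h. PARP cleavage detected by western blot, primary antibodies at 1:1000, ECL.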

[3] = molecular target: T1, Nuclear receptor subfamily 4immunitygroup A member 1; experiment: Modulation of Myc-Nur77-LBD (unknown origin) transfected in human HEK293T cells assessed as induction of Myc-Nur77 mitochondrial targeting by measuring increase in Myc-Nur77 accumulation in mitochondria at 0.5 uM measured after 2 hrs by Mito-tracker dye based confocal microscopy method; conditions: filed as modulator
Summary of the method: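 HEK293T cells transfected with Myc-Nur77-LBD were given 0.5 μM compound for 2 h, stained with Mito-Tracker and immunostained. Nur77 mitochondrial localisation was visualised by confocal microscopy.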

MEF [4] = experiment: Induction of apoptosis in mouse MEF cells deficient in Bcl2 assessed as PARP cleavage at 0.5 uM measured after 6 hrs by Western blot assay; format: functional, cell-based; summary of the method: as §2
Mus musculus = experiment: Antitumour activity against FVB/N mammary tumor MMTV-PyMT mouse model assessed as inhibition of tumour growth at 3 mg/kg, po administered daily for 14 days; format: functional, organism-based; conditions: time 14.0 day
Summary of the method: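 Female MMTV-PyMT transgenic mice (FVB/N background), 12 weeks old, randomized n = 6 per group; daily oral gavage 3 mg/kg for 14 days. Dosing solution: DMSO stock diluted in normal saline with 5.0% (V/V) Tween-80 to 3 mg/mL. Tumours weighed at end; mean ± SD, Student's t-test versus untreated controls.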

T1 sequence (P22736 whole entry): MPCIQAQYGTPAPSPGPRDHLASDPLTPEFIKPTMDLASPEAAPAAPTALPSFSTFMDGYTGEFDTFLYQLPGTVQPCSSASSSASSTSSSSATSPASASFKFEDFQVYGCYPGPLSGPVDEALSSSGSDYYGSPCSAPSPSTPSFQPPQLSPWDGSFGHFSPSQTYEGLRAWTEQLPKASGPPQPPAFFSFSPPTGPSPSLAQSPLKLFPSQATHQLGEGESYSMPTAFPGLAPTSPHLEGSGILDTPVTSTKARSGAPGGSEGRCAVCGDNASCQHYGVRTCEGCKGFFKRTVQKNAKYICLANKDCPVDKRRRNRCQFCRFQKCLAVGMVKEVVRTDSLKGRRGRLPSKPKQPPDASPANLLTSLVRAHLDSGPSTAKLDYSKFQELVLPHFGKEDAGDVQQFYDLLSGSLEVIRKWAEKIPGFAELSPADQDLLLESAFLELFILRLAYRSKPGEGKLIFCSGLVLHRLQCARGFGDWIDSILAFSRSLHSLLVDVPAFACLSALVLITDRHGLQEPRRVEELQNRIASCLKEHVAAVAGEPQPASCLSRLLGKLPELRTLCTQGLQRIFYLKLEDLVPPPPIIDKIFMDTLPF

Activity [1]: Active
Activity [3]: Active
Structure (SMILES): FC(F)(F)c1ccc([C+](c2c[nH]c3ccccc23)c2c[nH]c3ccccc23)cc1
Activity (MDA-MB-231): Active
Activity (HCT-116): Active
Activity (BT-549): Active
Activity (SW-620): Active
Activity (MEF [2]): Active
Activity (MEF [4]): inactive
Activity (Mus musculus): Active
